Results: PMC9574854 (Journal of Medicinal Chemistry, 2022)
Each block holds one compound with its values, some of them ahead of it.

Key:
PfGSK3 = molecular target: T1, PfGSK3 (Plasmodium falciparum, UniProt O77344); test: KinaseSeeker split luciferase assay on PfGSK3; format: biochemical; settings: screen at 1 μM
T1 sequence (O77344 1-440): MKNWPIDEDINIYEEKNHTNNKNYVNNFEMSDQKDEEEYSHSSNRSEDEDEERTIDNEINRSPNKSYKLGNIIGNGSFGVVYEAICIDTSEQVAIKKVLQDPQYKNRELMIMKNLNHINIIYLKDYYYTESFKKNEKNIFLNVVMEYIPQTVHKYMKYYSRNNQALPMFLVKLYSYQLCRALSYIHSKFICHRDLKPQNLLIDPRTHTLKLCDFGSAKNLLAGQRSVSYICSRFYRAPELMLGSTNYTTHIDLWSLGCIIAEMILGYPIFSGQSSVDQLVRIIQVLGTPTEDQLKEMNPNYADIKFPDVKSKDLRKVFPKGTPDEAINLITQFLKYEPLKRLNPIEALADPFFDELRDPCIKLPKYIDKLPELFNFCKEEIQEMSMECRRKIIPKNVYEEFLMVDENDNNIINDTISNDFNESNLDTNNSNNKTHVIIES
Summary of the method: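 Split-luciferase binding assay: lysate with Cfluc-PfGSK3 fusion plus Fos-Nfluc, incubated 2 h with test compound in DMSO (or DMSO control) and a kinase-specific probe. Luminescence was read immediately after luciferin reagent. % inhibition = (control − sample)/control × 100. Compounds were first counter-screened against split luciferase, then screened at 1 μM.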

PfPK6 = molecular target: T2, PfPK6 (Plasmodium falciparum, UniProt Q8IDW1); test: KinaseSeeker split luciferase assay on PfPK6; format: biochemical; settings: for fold increase in potency on PfPK6: compared to IKK16
T2 sequence (Q8IDW1 1-305): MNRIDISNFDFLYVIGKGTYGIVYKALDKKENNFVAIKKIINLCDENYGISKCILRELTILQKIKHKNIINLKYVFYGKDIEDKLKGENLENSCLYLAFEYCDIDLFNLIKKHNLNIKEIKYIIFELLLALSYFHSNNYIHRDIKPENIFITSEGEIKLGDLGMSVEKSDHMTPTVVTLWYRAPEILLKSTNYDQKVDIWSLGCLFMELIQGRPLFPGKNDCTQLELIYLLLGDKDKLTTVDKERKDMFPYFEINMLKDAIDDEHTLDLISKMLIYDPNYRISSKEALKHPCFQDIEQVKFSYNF

[1] = HepG2 CellTiter-Glo cytotoxicity assay; format: cell-based, human; settings: human, HepG2 cells
Summary of the method: (§1)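 HepG2 cells were grown in DMEM with 10% FBS, 1% NEAA and 1% L-glutamine, without antibiotics. They were seeded at 4000 cells/well and left overnight at 37 °C, 5% CO₂. Test compound was added at 200 nM or 2 μM, in quadruplicate, with DMSO held constant, for 48 h. Viability was read by CellTiter-Glo 2 luminescence. % viability is the average of two experiments.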

HepG2 cells = test: HepG2 CellTiter-Glo cytotoxicity assay; format: cell-based, human; settings: HepG2, 2 μM
Summary of the method: as §1

468 human kinases = test: DiscoverX KINOMEscan panel, selectivity score; format: binding
Pf3D7 = settings: read-out: Pf3D7 blood stage EC50; blood stage proliferation; cited from earlier work
PfCDPK1 = settings: read-out: PfCDPK1 IC50; cited from earlier work

activity on PfGSK3, in words (PfGSK3): abolished activity
fold increase in potency on PfPK6 (PfPK6): ~3 fold
SMILES: c1ccc2sc(-c3ccnc(Nc4ccc(CN5CCC(N6CCCC6)CC5)cc4)n3)cc2c1 [Compound 12, 4-(Benzo[b]thiophen-2-yl)-N-(4-((4-(pyrrolidin-1-yl)piperidin-1-yl)methyl)phenyl)pyrimidin-2-amine]
viability at 48 h, 200 nM [1]: 100%

fold increase in potency on PfPK6 (PfPK6): 9 fold
selectivity (preference) for PfPK6 over PfGSK3 (PfPK6; ratio of IC50 values): ~16 fold
no. of kinase hits (468 human kinases; 1 μM, 468 human kinases, PoC ≤10% (>90% inhibition)): 100
SMILES: Cc1cnc(Nc2ccc(C(=O)N3CCC(N4CCCC4)CC3)cc2)nc1-c1cc2ccccc2s1 [Compound 18n, (4-((4-(Benzo[b]thiophen-2-yl)-5-methylpyrimidin-2-yl)amino)phenyl)(4-(pyrrolidin-1-yl)piperidin-1-yl)methanone]
more cytotoxicity than IKK16 (HepG2 cells): ~40%
reduction in selectivity (468 human kinases; S10 (1 μM) compared to IKK16): ~2 fold

SMILES: Cc1cn2c(-c3ccnc(NCC4CC4)n3)c(-c3ccc(F)c(NS(C)(=O)=O)c3)nc2cc1CN(C)C [ML10]
EC50 (Pf3D7): 2.1 nM

SMILES: N[C@H]1CC[C@H](Nc2nc(Nc3ccc(C(=O)N4CCCCC4)cc3)c3ncn(-c4cccc(F)c4)c3n2)CC1 [Purfalcamine]
IC50 (PfCDPK1): 17 nM
